# Test system: Fibroblast
# Assay: Multiplex assay against human fibroblast
# Assay type: toxicity, cell-based
# Method in brief: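 Live cells carried four stains from seeding: Hoechst33342, BioTracker Green Microtubule Cytoskeleton Dye, MitoTracker Red and Annexin V Alexa Fluor 680. They were imaged on a CQ1 microscope at 37°C and 5% CO2 after compound addition. Using CellPathfinder machine-learning gating, cells were split into Hoechst high-intensity objects or normal cells, normal cells into healthy, pyknosed or fragmented nuclei, and pyknosed cells into mitotic or apoptotic; tubulin, mitochondrial-mass and membrane-permeability phenotypes are per cents of healthy-nucleus cells.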
# [1] = 12 h, 1 µM, compound concentration 1 uM, replicate 1
# [2] = 12 h, 1 µM, compound concentration 1 uM, replicate 2
# [3] = 12 h, 10 µM, compound concentration 10 uM, replicate 1
# [4] = 12 h, 10 µM, compound concentration 10 uM, replicate 2
# [5] = 24 h, 1 µM, compound concentration 1 uM, replicate 1
# [6] = 24 h, 1 µM, compound concentration 1 uM, replicate 2
# [7] = 24 h, 10 µM, compound concentration 10 uM, replicate 1
# [8] = 24 h, 10 µM, compound concentration 10 uM, replicate 2
# [9] = 48 h, 1 µM, compound concentration 1 uM, replicate 1
# [10] = 48 h, 1 µM, compound concentration 1 uM, replicate 2
# [11] = 48 h, 10 µM, compound concentration 10 uM, replicate 1
# [12] = 48 h, 10 µM, compound concentration 10 uM, replicate 2
structure (smiles),measurement,setting,value
CN(C)C(=O)N[C@H]1CC[C@H](CCN2CCN(c3cccc(Cl)c3Cl)CC2)CC1.Cl [CARIPRAZINE HYDROCHLORIDE],Population Apoptotic (%),[1],65%
same,Population Fragmented Nuclei (%),[1],15%
same,Population Healthy Nuclei (%),[1],51%
same,Population Hoechst High Intensity Objects (%),[1],6%
same,Population Membrane Permeable-Phenotype (%),[1],32%
same,Population Mitochondria Different-Phenotype (%),[1],10%
same,Population Mitotic Cells (%),[1],34%
same,Population Normal (%),[1],93%
same,Population Pyknosed Nuclei (%),[1],33%
same,Population Tubulin-Different-Phenotype (%),[1],45%
same,Total Cell Count,[1],83
same,Population Apoptotic (%),[2],60%
same,Population Fragmented Nuclei (%),[2],7%
same,Population Healthy Nuclei (%),[2],84%
same,Population Membrane Permeable-Phenotype (%),[2],6%
same,Population Mitochondria Different-Phenotype (%),[2],29%
same,Population Mitotic Cells (%),[2],40%
same,Population Pyknosed Nuclei (%),[2],8%
same,Population Tubulin-Different-Phenotype (%),[2],22%
same,Total Cell Count,[2],61
same,Population Apoptotic (%),[3],71%
same,Population Fragmented Nuclei (%),[3],26%
same,Population Healthy Nuclei (%),[3],38%
same,Population Hoechst High Intensity Objects (%),[3],16%
same,Population Membrane Permeable-Phenotype (%),[3],16%
same,Population Mitochondria Different-Phenotype (%),[3],28%
same,Population Mitotic Cells (%),[3],28%
same,Population Normal (%),[3],83%
same,Population Pyknosed Nuclei (%),[3],34%
same,Population Tubulin-Different-Phenotype (%),[3],92%
same,Total Cell Count,[3],155
same,Population Apoptotic (%),[4],36%
same,Population Fragmented Nuclei (%),[4],17%
same,Population Healthy Nuclei (%),[4],57%
same,Population Hoechst High Intensity Objects (%),[4],3%
same,Population Membrane Permeable-Phenotype (%),[4],47%
same,Population Mitochondria Different-Phenotype (%),[4],95%
same,Population Mitotic Cells (%),[4],63%
same,Population Normal (%),[4],96%
same,Population Pyknosed Nuclei (%),[4],25%
same,Population Tubulin-Different-Phenotype (%),[4],95%
same,Total Cell Count,[4],79
same,Population Apoptotic (%),[5],72%
same,Population Fragmented Nuclei (%),[5],21%
same,Population Healthy Nuclei (%),[5],49%
same,Population Hoechst High Intensity Objects (%),[5],10%
same,Population Membrane Permeable-Phenotype (%),[5],21%
same,Population Mitochondria Different-Phenotype (%),[5],11%
same,Population Mitotic Cells (%),[5],28%
same,Population Normal (%),[5],89%
same,Population Pyknosed Nuclei (%),[5],29%
same,Population Tubulin-Different-Phenotype (%),[5],45%
same,Total Cell Count,[5],95
same,Population Apoptotic (%),[6],66%
same,Population Fragmented Nuclei (%),[6],6%
same,Population Healthy Nuclei (%),[6],84%
same,Population Hoechst High Intensity Objects (%),[6],4%
same,Population Membrane Permeable-Phenotype (%),[6],7%
same,Population Mitochondria Different-Phenotype (%),[6],22%
same,Population Mitotic Cells (%),[6],33%
same,Population Normal (%),[6],95%
same,Population Pyknosed Nuclei (%),[6],9%
same,Population Tubulin-Different-Phenotype (%),[6],14%
same,Total Cell Count,[6],67
same,Population Apoptotic (%),[7],70%
same,Population Fragmented Nuclei (%),[7],23%
same,Population Healthy Nuclei (%),[7],54%
same,Population Hoechst High Intensity Objects (%),[7],18%
same,Population Membrane Permeable-Phenotype (%),[7],17%
same,Population Mitochondria Different-Phenotype (%),[7],36%
same,Population Mitotic Cells (%),[7],29%
same,Population Normal (%),[7],81%
same,Population Pyknosed Nuclei (%),[7],21%
same,Population Tubulin-Different-Phenotype (%),[7],82%
same,Total Cell Count,[7],190
same,Population Apoptotic (%),[8],94%
same,Population Healthy Nuclei (%),[8],55%
same,Population Hoechst High Intensity Objects (%),[8],3%
same,Population Membrane Permeable-Phenotype (%),[8],42%
same,Population Mitochondria Different-Phenotype (%),[8],95%
same,Population Mitotic Cells (%),[8],5%
same,Population Normal (%),[8],96%
same,Population Pyknosed Nuclei (%),[8],20%
same,Population Tubulin-Different-Phenotype (%),[8],95%
same,Total Cell Count,[8],87
same,Population Apoptotic (%),[9],65%
same,Population Fragmented Nuclei (%),[9],35%
same,Population Healthy Nuclei (%),[9],46%
same,Population Hoechst High Intensity Objects (%),[9],7%
same,Population Membrane Permeable-Phenotype (%),[9],20%
same,Population Mitochondria Different-Phenotype (%),[9],4%
same,Population Mitotic Cells (%),[9],35%
same,Population Normal (%),[9],92%
same,Population Pyknosed Nuclei (%),[9],18%
same,Population Tubulin-Different-Phenotype (%),[9],56%
same,Total Cell Count,[9],117
same,Population Apoptotic (%),[10],60%
same,Population Fragmented Nuclei (%),[10],25%
same,Population Healthy Nuclei (%),[10],69%
same,Population Hoechst High Intensity Objects (%),[10],11%
same,Population Membrane Permeable-Phenotype (%),[10],7%
same,Population Mitochondria Different-Phenotype (%),[10],3%
same,Population Mitotic Cells (%),[10],40%
same,Population Normal (%),[10],88%
same,Population Pyknosed Nuclei (%),[10],5%
same,Population Tubulin-Different-Phenotype (%),[10],38%
same,Total Cell Count,[10],103
same,Population Apoptotic (%),[11],80%
same,Population Fragmented Nuclei (%),[11],37%
same,Population Healthy Nuclei (%),[11],53%
same,Population Hoechst High Intensity Objects (%),[11],31%
same,Population Membrane Permeable-Phenotype (%),[11],10%
same,Population Mitochondria Different-Phenotype (%),[11],20%
same,Population Mitotic Cells (%),[11],20%
same,Population Normal (%),[11],68%
same,Population Pyknosed Nuclei (%),[11],9%
same,Population Tubulin-Different-Phenotype (%),[11],81%
same,Total Cell Count,[11],235
same,Population Apoptotic (%),[12],33%
same,Population Fragmented Nuclei (%),[12],33%
same,Population Healthy Nuclei (%),[12],63%
same,Population Hoechst High Intensity Objects (%),[12],32%
same,Population Membrane Permeable-Phenotype (%),[12],7%
same,Population Mitochondria Different-Phenotype (%),[12],12%
same,Population Mitotic Cells (%),[12],66%
same,Population Normal (%),[12],67%
same,Population Pyknosed Nuclei (%),[12],2%
same,Population Tubulin-Different-Phenotype (%),[12],85%
same,Total Cell Count,[12],162
